# Test results: ChEMBL document CHEMBL1155470, “Colloid formation by drugs in simulated intestinal fluid” (J Med Chem, 2010)
# Counter-ions that a name gives are not always drawn. Activity calls are given as the source filed them. No cut-off for these calls is given here.
# Tests used:
# Cruzipain [1] = target: T1, Cruzipain (Trypanosoma cruzi, UniProt P25779); test: Inhibition of Trypanosoma cruzi cruzaine preincubated for 5 mins before substrate addition by fluorescence assay in presence of 0.01% Triton X-100
# Cruzipain [2] = target: T1, Cruzipain; test: Inhibition of Trypanosoma cruzi cruzaine preincubated for 5 mins before substrate addition by fluorescence assay in absence of Triton X-100
# [3] = Colloidal aggregation in fed state simulated intestinal fluid assessed as colloid radius at 50 uM by dynamic light scattering assay in presence of 1% DMSO; assay type: physicochemical; conditions: simulated gi fluid
# Summary of the method: (§1)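 Concentrated DMSO stocks diluted into filtered FeSSIF: blank FeSSIF plus 15 mM sodium taurocholate and 3.75 mM lecithin, dissolved at 37 °C. Final DMSO 1% unless otherwise noted. Particle size by dynamic light scattering at 826.6 nm, detector at 90°, 100% laser power. Values are averages of three or more independent measurements at room temperature.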
# [4] = Colloidal aggregation in fed state simulated intestinal fluid assessed as colloid radius at 20 uM by dynamic light scattering assay in presence of 1% DMSO; assay type: physicochemical; conditions: simulated gi fluid; summary of the method: as §1
# [5] = Colloidal aggregation in fed state simulated intestinal fluid by dynamic light scattering-based beads autocorrelation assay in presence of 1% DMSO; assay type: physicochemical; conditions: simulated gi fluid
# Summary of the method: (§2)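 FeSSIF samples examined by DLS (826.6 nm laser, 90° detector, room temperature), comparing autocorrelation curves with blank FeSSIF. The micelle background was checked with 200 nm calibration beads diluted in FeSSIF. Drug samples were made by diluting DMSO stocks into filtered FeSSIF (15 mM taurocholate, 3.75 mM lecithin).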
# [6] = Colloidal aggregation in fed state simulated intestinal fluid assessed as colloid radius at 10 uM by dynamic light scattering assay in presence of 1% DMSO; conditions: simulated gi fluid
# [7] = Colloidal aggregation in fed state simulated intestinal fluid at 550 uM by dynamic light scattering-based beads autocorrelation assay in presence of 2.75% DMSO; assay type: physicochemical; conditions: simulated gi fluid; summary of the method: as §2
# [8] = Colloidal aggregation in fed state simulated intestinal fluid by dynamic light scattering assay in presence of 0.25% DMSO; assay type: physicochemical; conditions: simulated gi fluid; summary of the method: as §1
# [9] = Colloidal aggregation in fed state simulated intestinal fluid by dynamic light scattering assay in presence of 2.75% DMSO; assay type: physicochemical; conditions: simulated gi fluid; summary of the method: as §1
# [10] = Colloidal aggregation in fed state simulated intestinal fluid assessed as colloid radius at 550 uM by dynamic light scattering assay in presence of 2.75% DMSO; conditions: simulated gi fluid
# [11] = Colloidal aggregation in fed state simulated intestinal fluid by dynamic light scattering assay in presence of 0.6% DMSO; assay type: physicochemical; conditions: simulated gi fluid; summary of the method: as §1
# [12] = Colloidal aggregation in fed state simulated intestinal fluid assessed as colloid radius at 120 uM by dynamic light scattering assay in presence of 1% DMSO; assay type: physicochemical; conditions: simulated gi fluid; summary of the method: as §1
# [13] = Colloidal aggregation in fed state simulated intestinal fluid assessed as colloid radius at 500 uM by dynamic light scattering assay in presence of 1% DMSO; assay type: physicochemical; conditions: simulated gi fluid; summary of the method: as §1
# [14] = Colloidal aggregation in fed state simulated intestinal fluid assessed as colloid radius at 600 uM by dynamic light scattering assay in presence of 6% DMSO; conditions: simulated gi fluid
# [15] = Colloidal aggregation in fed state simulated intestinal fluid by dynamic light scattering assay in presence of 6% DMSO; assay type: physicochemical; conditions: simulated gi fluid; summary of the method: as §1
# [16] = Colloidal aggregation in fed state simulated intestinal fluid at 600 uM by dynamic light scattering-based beads autocorrelation assay in presence of 6% DMSO; assay type: physicochemical; conditions: simulated gi fluid; summary of the method: as §2
# [17] = Colloidal aggregation in fed state simulated intestinal fluid by dynamic light scattering assay in presence of 0.5% DMSO; assay type: physicochemical; conditions: simulated gi fluid; summary of the method: as §1
# [18] = Colloidal aggregation in fed state simulated intestinal fluid assessed as colloid radius at 600 uM by dynamic light scattering assay in presence of 3% DMSO; assay type: physicochemical; conditions: simulated gi fluid; summary of the method: as §1
# [19] = Colloidal aggregation in phosphate buffer at 200 uM by transmission electron microscopy in presence of 0.2% DMSO; assay type: physicochemical
# Summary of the method: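 Drug DMSO stocks diluted into 50 mM phosphate buffer. Samples adsorbed ~30 s onto glow-discharged formvar/carbon-coated copper grids and negatively stained with 2% ammonium molybdate. Imaged by transmission electron microscopy at 80 kV, standard magnification 25 000.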
# [20] = Aggregation-based binding affinity to beta-lactamase AmpC at 700 uM in fed state simulated intestinal fluid after 30 mins by silver staining in presence of 3% DMSO
# Summary of the method: (§3)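 Cosedimentation in FeSSIF, with and without 2 μg AmpC β-lactamase added per sample. Samples centrifuged at 16000g for 30 min at room temperature. Supernatant removed completely; pellets resuspended in DMSO plus 50 mM KPi pH 7.0 and run on SDS-PAGE. Protein detected by silver staining. Drug-only pellets included as background controls.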
# [21] = Colloidal aggregation in fed state simulated intestinal fluid by dynamic light scattering assay in presence of 3% DMSO; assay type: physicochemical; conditions: simulated gi fluid; summary of the method: as §1
# [22] = Colloidal aggregation in fed state simulated intestinal fluid at 700 uM by transmission electron microscopy in presence of 3% DMSO; assay type: physicochemical; conditions: simulated gi fluid
# Summary of the method: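 Drug DMSO stocks diluted into FeSSIF. Samples adsorbed ~30 s onto glow-discharged formvar/carbon-coated copper grids and negatively stained with 2% ammonium molybdate. Viewed by transmission electron microscopy at 80 kV, standard magnification 25 000, calibrated with catalase crystals and ferritin.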
# [23] = Colloidal aggregation in fed state simulated intestinal fluid assessed as colloid radius at 100 uM by dynamic light scattering assay in presence of 1% DMSO; assay type: physicochemical; conditions: simulated gi fluid; summary of the method: as §1
# [24] = Binding affinity to beta-lactamase AmpC at 700 uM after 30 mins by SDS-PAGE; summary of the method: as §3
# T1 sequence (P25779 whole entry): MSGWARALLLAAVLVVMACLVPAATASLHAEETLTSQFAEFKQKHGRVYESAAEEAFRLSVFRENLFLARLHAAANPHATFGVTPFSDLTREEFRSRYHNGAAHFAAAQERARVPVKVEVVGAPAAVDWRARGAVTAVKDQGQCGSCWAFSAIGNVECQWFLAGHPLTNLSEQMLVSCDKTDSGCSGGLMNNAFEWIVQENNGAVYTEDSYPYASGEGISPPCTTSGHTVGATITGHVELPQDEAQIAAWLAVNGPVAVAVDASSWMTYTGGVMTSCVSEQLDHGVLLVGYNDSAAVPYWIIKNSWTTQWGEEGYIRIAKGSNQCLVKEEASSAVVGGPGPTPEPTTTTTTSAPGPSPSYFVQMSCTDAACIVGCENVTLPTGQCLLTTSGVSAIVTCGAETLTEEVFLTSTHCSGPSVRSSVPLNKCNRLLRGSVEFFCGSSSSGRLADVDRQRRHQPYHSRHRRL
structure (smiles),measurement,setting,value
O=C(Nc1cccc2c(=O)cc(-c3nnn[nH]3)oc12)c1ccc(OCCCCc2ccccc2)cc1,IC50,Cruzipain [1],68 µM
same,IC50,Cruzipain [2],7 µM
same,Activity,[3],1167.7 nm
Cc1c(O)cccc1C(=O)N[C@@H](CSc1ccccc1)[C@H](O)CN1C[C@H]2CCCC[C@H]2C[C@H]1C(=O)NC(C)(C)C,IC50,Cruzipain [1],> 300 µM
same,IC50,Cruzipain [2],144 µM
same,Activity,[4],690.7 nm
Cc1c(C)c2c(c(C)c1OC(=O)c1cccnc1)CC[C@@](C)(CCC[C@H](C)CCC[C@H](C)CCCC(C)C)O2 (racemic),IC50,Cruzipain [1],> 400 µM
same,Activity,[5],Active
same,Activity,[6],104.1 nm
same,IC50,Cruzipain [2],98 µM
same,Activity,[3],55.7 nm
CCCCc1oc2ccccc2c1C(=O)c1cc(I)c(OCCN(CC)CC)c(I)c1 [AMIODARONE HYDROCHLORIDE],IC50,Cruzipain [1],206 µM
same,IC50,Cruzipain [2],4 µM
CCOc1nc2cccc(C(=O)OC(C)OC(=O)OC3CCCCC3)c2n1Cc1ccc(-c2ccccc2-c2nnn[nH]2)cc1 (stereo unspecified) [CANDESARTAN CILEXETIL],Activity,[7],Active
same,Activity,[8],50 µM
same,IC50,Cruzipain [1],168 µM
same,IC50,Cruzipain [2],42 µM
same,Activity,[9],550 µM
same,Activity,[3],38.8 nm
same,Activity,[10],50.1 nm
Cc1ccc(-c2cc(C(F)(F)F)nn2-c2ccc(S(N)(=O)=O)cc2)cc1 [CELECOXIB],IC50,Cruzipain [1],> 400 µM
same,IC50,Cruzipain [2],126 µM
same,Activity,[11],120 µM
same,Activity,[12],161.8 nm
CN(C)CCCN1c2ccccc2Sc2ccc(Cl)cc21.Cl [CHLORPROMAZINE HYDROCHLORIDE],Activity,[13],29.2 nm
C(=C\c1ccccc1)/CN1CCN(C(c2ccccc2)c2ccccc2)CC1 [CINNARIZINE],IC50,Cruzipain [1],> 300 µM
same,IC50,Cruzipain [2],124 µM
CC(C)/N=c1\cc2n(-c3ccc(Cl)cc3)c3ccccc3nc-2cc1Nc1ccc(Cl)cc1 [CLOFAZIMINE],Activity,[14],103.7 nm
same,IC50,Cruzipain [1],40 µM
same,Activity,[15],600 µM
same,Activity,[16],Active
same,Activity,[6],356.1 nm
same,IC50,Cruzipain [2],6 µM
COC(=O)[C@H](c1ccccc1Cl)N1CCc2sccc2C1 [CLOPIDOGREL BISULFATE],IC50,Cruzipain [1],> 300 µM
same,IC50,Cruzipain [2],123 µM
CC(C)Nc1cccnc1N1CCN(C(=O)c2cc3cc(NS(C)(=O)=O)ccc3[nH]2)CC1.CS(=O)(=O)O [DELAVIRDINE MESYLATE],Activity,[17],100 µM
same,Activity,[18],62.8 nm
same,IC50,Cruzipain [1],> 200 µM
same,Activity,[19],Active
same,Activity,[20],Active
same,Activity,[5],Active
same,IC50,Cruzipain [2],122 µM
same,Activity,[21],600 µM
same,Activity,[22],Active
same,Activity,[23],195.1 nm
same,Activity,[24],inactive
